# Source: PubChem
# FN deposition inh – fibronectin deposition inhibition | AH1F fibroblasts, Alexa488-fibronectin deposition fluorescence, overnight | inhibition, % at 12.6 µM | actives 0.086% (n = 350,000);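 active = mean inhibition across replicates of 30% or more, regardless of how many single replicates reach that level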;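 note: positive control wells lacked labelled fibronectin entirely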
#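 Material: AH1F fibroblast monolayer depositing Alexa488-labelled fibronectin into matrix / Amount: 10000 AH1F cells per well / Signal: fluorescence 485/525 nm / Medium: DMEM, 2% serum / Compound: single dose, pinned / Incubation: 1 h cell adhesion before compound, then overnight fibronectin incubation / Reagent: Alexa488-FN, 24 nM final / Read-out: inhibition of fibronectin deposition signal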
# ERAP1 HTS inh – inhibitors of human ERAP1 aminopeptidase; Q9NZ08; recombinant ERAP1, Leu-AMC fluorescence, 60 min; inhibition, % at 10.7 µM; actives 0.15% (n = 340,000); AID 652197;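 active = mean replicate inhibition of at least 30%, or all replicates individually reaching that 30% level; inactive = mean below 30% and not every replicate reaching it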;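 note: 0% = neutral control wells and 100% = L-leucinethiol positive control wells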
# FGF22 binding – shifts melting point of recombinant human FGF22; Q9HCT0; activity (Tm shift, normalised), % at 9.99 µM; recombinant FGF22 thermal shift, SYPRO orange fluorescence; percent of sucrose octasulfate shift, DMSO zero; AID 651658; actives 1.5% (n = 340,000);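 active = mean Tm shift, scaled 0 neutral to 100 positive control, at about 1.3% or above, every replicate too, limit read from the data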
# Target sequence (Q9HCT0 whole entry, looked up): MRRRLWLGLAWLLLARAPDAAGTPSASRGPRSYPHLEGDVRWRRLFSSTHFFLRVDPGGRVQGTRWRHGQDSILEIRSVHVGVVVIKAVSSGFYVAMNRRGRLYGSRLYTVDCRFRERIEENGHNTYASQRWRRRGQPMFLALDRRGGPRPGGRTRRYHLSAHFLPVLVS
# PGC1a acetyl inh – PGC1a acetylation modulation, inhibitor mode. U2OS PGC1a acetylation, AlphaScreen anti-acetyl-lysine; with virally co-expressed GCN5 acetyltransferase. actives 0.17% (n = 350,000). inhibition, % at 15.6 µM;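 active = every replicate shows inhibition of at least 40%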;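 note: 0% = neutral control wells and 100% = positive control wells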
# SIRT5 inh – blocks human SIRT5 desuccinylation of peptide | inhibition, % at 15 µM | actives 1.1% (n = 330,000) | Q9NXA8 | Purified SirT5, succinyl-peptide AMC, trypsin-coupled fluorescence | AID 652115; in the data active = inhibition above about 15%
# Target sequence (Q9NXA8 whole entry, looked up): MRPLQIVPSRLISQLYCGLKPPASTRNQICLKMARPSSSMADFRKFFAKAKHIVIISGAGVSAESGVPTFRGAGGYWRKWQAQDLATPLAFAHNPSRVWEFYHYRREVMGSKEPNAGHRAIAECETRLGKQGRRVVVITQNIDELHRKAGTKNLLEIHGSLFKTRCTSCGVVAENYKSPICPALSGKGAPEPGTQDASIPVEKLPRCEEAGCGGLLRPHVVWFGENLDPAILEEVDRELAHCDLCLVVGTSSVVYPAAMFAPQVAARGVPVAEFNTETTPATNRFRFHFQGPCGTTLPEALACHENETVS
# * hit, by the source's call; . = not tested or not shown. Shown are actives, neighbours in structure and some others; about 2.2% of the full set was active somewhere.
SMILES,FN deposition inh,ERAP1 HTS inh,FGF22 binding,PGC1a acetyl inh,SIRT5 inh
COc1ccccc1/C=C1\SC(=S)N(CCC(=O)Nc2ccc(C(=O)O)c(O)c2)C1=O,4,-39,.,.,46*
COc1ccc(S(=O)(=O)N(C)C[C@@H]2Oc3cc(C#CC4CC4)ccc3S(=O)(=O)N([C@H](C)CO)C[C@H]2C)cc1,11,4,0,-59,15*
O=C(CNS(=O)(=O)c1ccccc1)N/N=C\c1ccc(Cl)cc1,-2,.,.,-6,.
CCCN1C[C@H](C)[C@H](OC)CN(C)C(=O)c2ccc(NC(=O)c3cnccn3)cc2OC[C@H]1C,-2,3,0,-6,14
COc1ccc(CNC(=O)C[C@@H]2CC[C@@H](NC(=O)Nc3ccc4c(c3)OCO4)[C@H](CO)O2)cc1,3,1,0,-9,0
C[C@@H]1CN([C@@H](C)CO)C(=O)c2cc(NC(=O)Nc3ccc(C(F)(F)F)cc3)ccc2O[C@@H](C)CCCCO[C@H]1CN(C)S(=O)(=O)c1ccc(F)cc1,7,0,.,-15,8
C[C@H]1CCCCO[C@H](CN(C)S(C)(=O)=O)[C@@H](C)CN([C@@H](C)CO)C(=O)c2cc(NS(C)(=O)=O)ccc2O1,.,.,0,6,.
O=C(C[C@H]1CC[C@H](NC(=O)CCN2CCCCC2)[C@H](CO)O1)Nc1nccs1,-2,.,.,-10,.
COc1cc(OC)cc(C(=O)NCC(=O)OCC(=O)/C=C2/N(C)c3ccccc3C2(C)C)c1,-1,6,43,-7,27*
Cc1ccc2c(c1C)NC(C(=O)O)C1CC=CC21 (stereo not given),-8,3,.,-7,.
COc1ccccc1S(=O)(=O)N[C@@H]1C=C[C@H](CC(=O)N2CCN(C)CC2)O[C@H]1CO,.,2,0,6,-7
Cc1noc(NS(=O)(=O)c2ccc(NC(=O)/C=C/c3ccc(Br)cc3)cc2)c1C,.,-1,0,.,2
Cc1ccc(S(=O)(=O)N(C)C[C@H]2OCCCC[C@H](C)Oc3ccc(NS(=O)(=O)c4ccc(Cl)cc4)cc3C(=O)N([C@H](C)CO)C[C@@H]2C)cc1,-3,0,0,5,24*
COc1ccc(CN(C)C[C@H]2Oc3ccc(NS(=O)(=O)c4c(C)noc4C)cc3CC(=O)N([C@@H](C)CO)C[C@H]2C)cc1,-1,0,0,5,-1
O=C1CN(S(=O)(=O)Cc2ccccc2)C[C@H]2[C@@H](c3ccc(C#CCC4CCCC4)cc3)[C@@H](CO)N12,.,2,.,0,16*
O=C(O)CCCNC(=O)/C=C/c1ccco1,7,-2,44*,-3,0
O=C(C[C@H]1C=C[C@@H](NC(=O)c2ccc3c(c2)OCO3)[C@@H](CO)O1)NCc1ccc(Oc2ccccc2)cc1,.,-3,0,7,6
CC=Cc1ccc2n(c1=O)C[C@@H]1[C@@H](CO)[C@H](C(=O)N[C@H](C)c3ccccc3)[C@H]2N1CC1CC1 (mixture of isomers),.,1,0,.,-1
CCCN1C[C@@H](C)[C@H](OC)CN(C)C(=O)c2cc(NC(=O)C3CC3)ccc2OC[C@H]1C,10,1,0,-3,8
COCC(=O)N1C[C@@H](C)[C@@H](OC)CN(C)C(=O)c2cc(NC(=O)c3cc(C)on3)ccc2OC[C@H]1C,-2,-6,0,-1,19*
O=C1COc2ccc(S(=O)(=O)N3CCCCC3)cc2N1,3,-1,0,5,2
Fc1ccc(F)c(NC(=S)NCCc2ccccc2)c1,-3,-1,.,5,-3
CN(C)CCCN(C(=O)COc1ccccc1)c1nc2ccc(F)cc2s1,-3,2,0,.,-4
CCc1c(C)nc(SCC(=O)Nc2nc(-c3ccc(OC)cc3)cs2)[nH]c1=O,-15,0,43*,.,-3
COc1ccc(-c2cc(C)nc3c(-c4ccccc4)cnn23)cc1,2,-2,43*,.,-4
SMILES,FN deposition inh,ERAP1 HTS inh,FGF22 binding,PGC1a acetyl inh,SIRT5 inh
C[C@H](CO)N1C[C@H](C)[C@H](CN(C)C)Oc2ccc(NS(=O)(=O)c3cn(C)cn3)cc2CC1=O,.,-4,0,-1,3
O=C(/C=C/c1ccc(F)cc1)NNC(=O)CCN1CCN(Cc2ccccc2)CC1,-12,3,0,52*,0
C[C@H]1CN([C@@H](C)CO)S(=O)(=O)c2ccc(C#CC(C)(C)O)cc2O[C@@H]1CN(C)Cc1ccc(F)cc1,-2,4,0,-2,16*
Cc1ccc(S(=O)(=O)N(C)C[C@H]2OCCCC[C@H](C)Oc3ccc(NS(=O)(=O)c4ccc(F)cc4)cc3C(=O)N([C@@H](C)CO)C[C@@H]2C)cc1,-8,3,-1,-12,3
Cc1ccc(-c2cnc3c(c2)C(=O)N([C@H](C)CO)C[C@H](C)[C@H](CN(C)CC2CCOCC2)O3)cc1,.,2,0,0,4
CCC(=O)N1CC[C@@H]2[C@H](CO)Nc3ccc(C#Cc4cccc(OC)c4)cc3[C@@H]21,2,.,.,9,.
C[C@@H](NC(=O)C[C@H]1CC[C@@H]2[C@H](COC[C@H](O)CN2C)O1)c1ccccc1,11,2,0,-9,-2
COc1ccc(S(=O)(=O)N(C)C[C@H]2OCCCC[C@@H](C)Oc3ccc(NS(=O)(=O)c4cccs4)cc3C(=O)N([C@H](C)CO)C[C@H]2C)cc1,.,0,0,-20,2
C[C@@H]1CCCCO[C@H](CN(C)C(=O)Nc2cccc3ccccc23)[C@H](C)CN([C@@H](C)CO)C(=O)c2cc(NC(=O)Nc3ccc(C(F)(F)F)cc3)ccc2O1,.,-1,0,17,2
CC(Oc1ccc2c(-c3ccccc3)cc(=O)oc2c1)C(=O)NCCN1CCOCC1 (stereo not given),-2,2,43*,-1,-2
CCOCCCNC(=O)c1ccc2c(c1)N=C(CC)c1cc(Br)ccc1S2,-9,-6,.,3,17*
COc1ccc(/C=C/C2=CCN(Cc3ccc(OC)cc3)CC2)cc1,.,0,43*,2,-3
COc1ccc(C)cc1NC(=O)CCN1CC(C)OC(C)C1 (stereo not given),3,0,0,.,23*
COc1cc(OC)cc(C(=O)NCC(=O)OCC(=O)c2ccc3c(c2)-c2ccccc2C3)c1,7,1,45*,10,-3
FC(F)(F)c1ccccc1NC(=S)NC1CCN(Cc2ccccc2)CC1,5,-1,44*,3,-4
Cc1noc(C)c1NC(=O)N(C)C[C@H]1OCCCC[C@@H](C)Oc2ccc(NS(=O)(=O)c3c(C)noc3C)cc2C(=O)N([C@H](C)CO)C[C@@H]1C,.,-1,0,6,28*
CS(=O)(=O)Nc1ccc2c(c1)[C@@H]1C[C@H](CC(=O)NC3CCCCC3)O[C@@H](CO)[C@@H]1O2,-4,0,0,0,-2
CC1CC(=O)C(C2c3ccccc3CCN2C(=O)CCl)C(=O)C1 (stereo not given),9,3,44*,.,1
C[C@@H]1CCCCO[C@@H](CN(C)C)[C@H](C)CN([C@H](C)CO)C(=O)c2cc(NS(=O)(=O)c3ccc(F)cc3)ccc2O1,5,1,0,3,-3
CCn1c2ccccc2c2nc3cc(OC)c(OC)cc3nc21,35*,.,.,-4,.
CCN(CC)C(=O)C1=C(C)N(Cc2ccc(OC)cc2)C(=O)C(CC(=O)NCCCN(C)C)C1 (stereo not given),2,-1,44*,.,.
Cc1cc(C2=NNC(=NCCc3ccccc3)SC2)c(C)n1-c1c(C)n(C)n(-c2ccccc2)c1=O,2,.,0,63*,4
